In ChEMBL document CHEMBL3627646, “Synthesis and biological activity of amino acid derivatives of avarone and its model compound” (Bioorg Med Chem, 2015):
Values after ≈ are worked out from the molar mass of the structure shown. Active and inactive are the calls of the source. The calls are words filed in the database; no cut-off is given here.

Key:
MRC5 [1] = assay: Cytotoxicity against human MRC5 cells; format: cell-based
HeLa [2] = assay: Cytotoxicity against human HeLa cells assessed as cell survival after 72 hrs by MTT assay; format: functional, cell-based
Outline: (§1)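 Cells seeded (HeLa 2000, MDA-MB-453 3000, others 5000 per well), treated 24 h later (K562 after 2 h). Five double-diluted final concentrations, 200–12.5 μM, from 10 mM DMSO stocks, in RPMI-1640 with 10% FBS, pH 7.2, 72 h. MTT 4 h at 37 °C, SDS added, A570 read next day. Survival relative to medium control; IC50 from survival curves; triplicate; cisplatin positive control.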

A549 = assay: Cytotoxicity against human A549 cells assessed as cell survival after 72 hrs by MTT assay; format: functional, cell-based; settings: A549, 72 h; outline: as §1
[3] = Cytotoxicity against human Fem-X cells assessed as cell survival after 72 hrs by MTT assay; format: functional, cell-based; outline: as §1
K562 = assay: Cytotoxicity against human K562 cells assessed as cell survival after 72 hrs by MTT assay; format: functional, cell-based; settings: K562, 72 h; outline: as §1
MDA-MB-453 = assay: Cytotoxicity against human MDA-MB-453 cells assessed as cell survival after 72 hrs by MTT assay; format: functional, cell-based; settings: MDA-MB-453, 72 h; outline: as §1
MRC5 [4] = assay: Cytotoxicity against human MRC5 cells assessed as cell survival after 72 hrs by MTT assay; format: cell-based; settings: MRC5, 72 h; outline: as §1
HeLa [5] = assay: Cell cycle arrest in human HeLa cells assessed as accumulation at sub-G1 phase at IC50 after 24 hrs using propidium iodide staining by cytofluorometric analysis; format: functional, cell-based
Outline: (§2)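 Trypsinized, fixed in ice-cold 70% ethanol then held at −20 °C at least one week. Treated with RNase 100 µg/mL at 37 °C 30 min, stained with PI 40 µg/mL at least 30 min. Flow cytometry on ≥10,000 cells.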

HeLa [6] = assay: Cell cycle arrest in human HeLa cells assessed as reduction in G1 phase at IC50 after 24 hrs using propidium iodide staining by cytofluorometric analysis; format: functional, cell-based; outline: as §2
HeLa [7] = assay: Cell cycle arrest in human HeLa cells assessed as accumulation at sub-G1 phase at 2 time IC50 after 24 hrs using propidium iodide staining by cytofluorometric analysis; format: functional, cell-based; outline: as §2
HeLa [8] = assay: Cell cycle arrest in human HeLa cells assessed as reduction in G1 phase at 2 time IC50 after 24 hrs using propidium iodide staining by cytofluorometric analysis; format: functional, cell-based; outline: as §2
HeLa [9] = assay: Induction of apoptosis in human HeLa cells assessed as accumulation at sub-G1 phase after 24 hrs in presence of caspase-3 inhibitor Z-DEVD-FMK using propidium iodide staining by flow cytometric analysis; format: functional, cell-based
HeLa [10] = assay: Induction of apoptosis in human HeLa cells assessed as accumulation at sub-G1 phase after 24 hrs in presence of caspase-8 inhibitor Z-IETD-FMK using propidium iodide staining by flow cytometric analysis; format: functional, cell-based
HeLa [11] = assay: Induction of apoptosis in human HeLa cells assessed as accumulation at sub-G1 phase after 24 hrs in presence of caspase-9 inhibitor Z-LEHD-FMK using propidium iodide staining by flow cytometric analysis; format: functional, cell-based
HeLa [12] = assay: Induction of apoptosis in human HeLa cells assessed as accumulation at sub-G1 phase after 24 hrs using propidium iodide staining by flow cytometric analysis; format: functional, cell-based
Staphylococcus aureus = assay: Antibacterial activity against Staphylococcus aureus ATCC 6538 after 24 hrs by microbroth double dilution method; format: functional; settings: ATCC 6538, 24 h
Outline: (§3)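 Microbroth double dilution in Mueller Hinton broth; compound stock 10 mg/mL in DMSO serially halved across rows. Wells inoculated with 10 μL culture at 10^6 cells/mL, incubated 37 °C for 24 h. Amikacin row as positive control, DMSO row as negative control. MIC taken as lowest concentration inhibiting bacterial growth.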

Kocuria rhizophila = assay: Antibacterial activity against Kocuria rhizophila ATCC 9341 after 24 hrs by microbroth double dilution method; format: functional; settings: ATCC 9341, 24 h; outline: as §3
Bacillus subtilis = assay: Antibacterial activity against Bacillus subtilis ATCC 6633 after 24 hrs by microbroth double dilution method; format: functional; settings: ATCC 6633, 24 h; outline: as §3
Micrococcus luteus = assay: Antibacterial activity against Micrococcus luteus ATCC 4698 after 24 hrs by microbroth double dilution method; format: functional; settings: ATCC 4698, 24 h; outline: as §3
Micrococcus flavus = assay: Antibacterial activity against Micrococcus flavus ATCC 10240 after 24 hrs by microbroth double dilution method; format: functional; settings: ATCC 10240, 24 h; outline: as §3
Clostridium sporogenes = assay: Antibacterial activity against Clostridium sporogenes ATCC 19404 after 24 hrs by microbroth double dilution method; format: functional; settings: ATCC 19404, 24 h; outline: as §3
Escherichia coli = assay: Antibacterial activity against Escherichia coli ATCC 25922 after 24 hrs by microbroth double dilution method; format: functional; settings: ATCC 25922, 24 h; outline: as §3
Proteus hauseri = assay: Antibacterial activity against Proteus hauseri ATCC 13315 after 24 hrs by microbroth double dilution method; format: functional; settings: ATCC 13315, 24 h; outline: as §3
Salmonella enterica = assay: Antibacterial activity against Salmonella enterica ATCC 13076 after 24 hrs by microbroth double dilution method; format: functional; settings: ATCC 13076, 24 h; outline: as §3
Pseudomonas aeruginosa = assay: Antibacterial activity against Pseudomonas aeruginosa ATCC 9027 after 24 hrs by microbroth double dilution method; format: functional; settings: ATCC 9027, 24 h; outline: as §3
Candida albicans = assay: Antifungal activity against Candida albicans ATCC 10231 after 24 hrs by microbroth double dilution method; format: functional; settings: ATCC 10231, 24 h
Saccharomyces cerevisiae = assay: Antifungal activity against Saccharomyces cerevisiae ATCC 9763 after 24 hrs by microbroth double dilution method; format: functional; settings: ATCC 9763, 24 h
Aspergillus brasiliensis = assay: Antifungal activity against Aspergillus brasiliensis ATCC 16404 after 24 hrs by microbroth double dilution method; format: functional; settings: ATCC 16404, 24 h
Artemia salina = assay: Cytotoxicity in Brine shrimp assessed as nauplii mortality after 24 hrs; format: organism-based; settings: in vivo
Outline: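 Artemia salina eggs hatched in aerated tap water with dried yeast at 18–20 °C under illumination for 48 h, and freshly hatched nauplii were used. Compounds in DMSO (0.01–1 mg) were added to 950 µL artificial seawater containing 10–20 nauplii, with 5% final DMSO. After 24 h under illumination at room temperature, dead and surviving nauplii were counted and statistically analysed.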

HeLa [13] = assay: Cell cycle arrest in human HeLa cells assessed as accumulation at G2/M phase at IC50 after 24 hrs using propidium iodide staining by cytofluorometric analysis; format: functional, cell-based; outline: as §2
HeLa [14] = assay: Cell cycle arrest in human HeLa cells assessed as accumulation at G2/M phase at 2 time IC50 after 24 hrs using propidium iodide staining by cytofluorometric analysis; format: functional, cell-based; outline: as §2
HeLa [15] = assay: Cell cycle arrest in human HeLa cells assessed as accumulation at sub-G1 phase after 24 hrs using propidium iodide staining by cytofluorometric analysis; format: functional, cell-based; outline: as §2
HeLa [16] = assay: Cell cycle arrest in human HeLa cells assessed as accumulation at G2/M phase after 24 hrs using propidium iodide staining by cytofluorometric analysis; format: functional, cell-based; outline: as §2

Compound	IC50 (HeLa [2]) [µM]	IC50 (A549) [µM]	IC50 [3] [µM]	IC50 (K562) [µM]	IC50 (MDA-MB-453) [µM]	IC50 (MRC5 [4]) [µM]	MIC (Staphylococcus aureus) [µM]	MIC (Kocuria rhizophila) [µM]	MIC (Bacillus subtilis) [µM]	MIC (Micrococcus luteus) [µM]	MIC (Micrococcus flavus) [µM]	MIC (Clostridium sporogenes) [µM]	MIC (Escherichia coli) [µM]	MIC (Proteus hauseri) [µM]	MIC (Salmonella enterica) [µM]	MIC (Pseudomonas aeruginosa) [µM]	MIC (Candida albicans) [µM]	MIC (Saccharomyces cerevisiae) [µM]	MIC (Aspergillus brasiliensis) [µM]	LC50 (Artemia salina) [ppm]	also measured
CC1=CCC[C@H]2[C@](C)(CC3=CC(=O)C(N[C@@H](CC(C)C)C(=O)O)=CC3=O)[C@@H](C)CC[C@]12C	–	–	–	–	–	–	–	–	–	–	–	–	–	–	–	–	–	–	–	–	IC50 (MRC5 [1]): > 100 µM
CC1=CCC[C@H]2[C@](C)(CC3=CC(=O)C=C(N[C@@H](CC(C)C)C(=O)O)C3=O)[C@@H](C)CC[C@]12C	7.72	19.7	10.9	11.2	10.9	73.4	5.55 (≈ 2.45 µg/mL)	709 (≈ 313 µg/mL)	88.3 (≈ 39 µg/mL)	11.1 (≈ 4.9 µg/mL)	88.3 (≈ 39 µg/mL)	44.2 (≈ 19.5 µg/mL)	5.55 (≈ 2.45 µg/mL)	44.2 (≈ 19.5 µg/mL)	88.3 (≈ 39 µg/mL)	88.3 (≈ 39 µg/mL)	< 5.54	176 (≈ 77.9 µg/mL)	1410 (≈ 624 µg/mL)	117	Activity (HeLa [5]): Active; Activity (HeLa [6]): Active; Activity (HeLa [7]): Active; Activity (HeLa [8]): Active; Activity (HeLa [9]): inactive; Activity (HeLa [10]): inactive; Activity (HeLa [11]): inactive; Activity (HeLa [12]): Active
CC1=CCC[C@H]2[C@](C)(CC3=CC(=O)C=C(NCCC(=O)O)C3=O)[C@@H](C)CC[C@]12C	8.87	26.9	20.2	15.5	3.31	80.8	24.5 (≈ 9.8 µg/mL)	393 (≈ 157 µg/mL)	393 (≈ 157 µg/mL)	48.8 (≈ 19.5 µg/mL)	783 (≈ 313 µg/mL)	393 (≈ 157 µg/mL)	48.8 (≈ 19.5 µg/mL)	393 (≈ 157 µg/mL)	783 (≈ 313 µg/mL)	783 (≈ 313 µg/mL)	195 (≈ 77.9 µg/mL)	12.2 (≈ 4.89 µg/mL)	782 (≈ 313 µg/mL)	84.3	Activity (HeLa [13]): Active; Activity (HeLa [14]): Active; Activity (HeLa [9]): inactive; Activity (HeLa [10]): inactive; Activity (HeLa [11]): inactive; Activity (HeLa [12]): Active
CC1=CCC[C@H]2[C@](C)(CC3=CC(=O)C=C(N[C@@H](C(=O)O)C(C)C)C3=O)[C@@H](C)CC[C@]12C	10.9	23.8	11.4	7.78	8.01	85.4	22.9 (≈ 9.81 µg/mL)	1460 (≈ 626 µg/mL)	91.3 (≈ 39.1 µg/mL)	22.9 (≈ 9.81 µg/mL)	91.3 (≈ 39.1 µg/mL)	91.3 (≈ 39.1 µg/mL)	22.9 (≈ 9.81 µg/mL)	183 (≈ 78.1 µg/mL)	183 (≈ 78.1 µg/mL)	91.3 (≈ 39.1 µg/mL)	< 2.88	368 (≈ 157 µg/mL)	164 (≈ 70.2 µg/mL)	50.5	Activity (HeLa [5]): Active; Activity (HeLa [6]): Active; Activity (HeLa [7]): Active; Activity (HeLa [8]): Active; Activity (HeLa [13]): Active; Activity (HeLa [14]): Active; Activity (HeLa [15]): Dose-dependent effect; Activity (HeLa [16]): Dose-dependent effect
